According to ChEMBL document CHEMBL1145501, “Effect of macrolide usage on emergence of erythromycin-resistant Campylobacter isolates in chickens” (2007):
Values after ≈ are worked out from the molar mass of the structure shown. Active and inactive are the calls of the source. The rule behind the calls is not given here.

Experiments:
Campylobacter jejuni [1] = test: Antimicrobial activity against Campylobacter jejuni S3B with cmeB mutation by agar dilution method; type: functional
Method in brief: (§1)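 cmeB knockouts were made by biphasic natural transformation, using genomic DNA of 11168B (cmeB::kan) as donor. Transformants were selected on 30 μg/ml kanamycin and the insertion confirmed by PCR. The isogenic mutants were then MIC-tested by agar dilution on MH medium at 42°C under microaerobic conditions.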

Campylobacter jejuni [2] = test: Antimicrobial activity against Campylobacter jejuni 700819 mutant 5/A2074G and cmeB mutation by agar dilution method; type: functional; method in brief: as §1
Campylobacter jejuni [3] = test: Antimicrobial activity against Campylobacter jejuni S3BE4-2 mutant by agar dilution method; type: functional
Method in brief: (§2)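 MIC by CLSI agar dilution. Campylobacter was grown on Mueller-Hinton medium at 42°C under microaerobic conditions. Ery-resistant mutants were selected either in vitro, by plating late-log antibiotic-free broth cultures on MH agar with 2, 4 or 8 μg/ml Ery for 2 days, or from tylosin-exposed chickens.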

Campylobacter jejuni [4] = test: Antimicrobial activity against Campylobacter jejuni S3BE8-1 mutant by agar dilution method; type: functional; method in brief: as §2
Campylobacter jejuni [5] = test: Antimicrobial activity against Campylobacter jejuni 700819 mutant 6 by agar dilution method; type: functional; method in brief: as §2
Campylobacter jejuni [6] = test: Antimicrobial activity against Campylobacter jejuni 700819 mutant 4/A2074G and cmeB mutation by agar dilution method; type: functional; method in brief: as §1
Campylobacter jejuni [7] = test: Effect on Campylobacter jejuni 700819 mutant colonization at 8 ug/ml; type: functional, organism-based
Method in brief: (§3)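 Chickens colonized with C. jejuni were sampled by cloacal swabs. Serial dilutions were plated on selective MH agar with and without 8 μg/ml Ery and counted after 48 h at 42°C under microaerobic conditions, giving the Ery-nonsusceptible fraction per bird. Detection limit was about 100 CFU/g feces.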

Campylobacter coli [8] = test: Antimicrobial activity against Campylobacter coli AW-II-37 by agar dilution method; type: functional; method in brief: as §2
Campylobacter coli [9] = test: Antimicrobial activity against Campylobacter coli RN14BE8-3 mutant by agar dilution method; type: functional; method in brief: as §2
Campylobacter coli [10] = test: Antimicrobial activity against Campylobacter coli RN14BE8-1 mutant by agar dilution method; type: functional; method in brief: as §2
Campylobacter coli [11] = test: Antimicrobial activity against Campylobacter coli RN14BE4-3 mutant by agar dilution method; type: functional; method in brief: as §2
Campylobacter coli [12] = test: Antimicrobial activity against Campylobacter coli RN14BE4-2 mutant by agar dilution method; type: functional; method in brief: as §2
Campylobacter jejuni [13] = test: Antimicrobial activity against Campylobacter jejuni S3BE2-2 mutant with cmeB mutation by agar dilution method; type: functional; method in brief: as §1
Campylobacter jejuni [14] = test: Antimicrobial activity against Campylobacter jejuni 700819 mutant 11 by agar dilution method; type: functional; method in brief: as §2
Campylobacter jejuni [15] = test: Antimicrobial activity against Campylobacter jejuni 700819 mutant 8 with cmeB mutation by agar dilution method; type: functional; method in brief: as §1
Campylobacter jejuni [16] = test: Antimicrobial activity against Campylobacter jejuni 700819 mutant 3 by agar dilution method; type: functional; method in brief: as §2
Campylobacter coli [17] = test: Antimicrobial activity against Campylobacter coli MR32DE4-1 mutant by agar dilution method; type: functional; method in brief: as §2
Campylobacter jejuni [18] = test: Antimicrobial activity against Campylobacter jejuni 700819 mutant 11 with cmeB mutation by agar dilution method; type: functional; method in brief: as §1
Campylobacter jejuni [19] = test: Antimicrobial activity against Campylobacter jejuni 700819 mutant 6/A2074G and cmeB mutation by agar dilution method; type: functional; method in brief: as §1
Campylobacter jejuni [20] = test: Antimicrobial activity against Campylobacter jejuni 700819 mutant 5 by agar dilution method; type: functional; method in brief: as §2
Campylobacter jejuni [21] = test: Antimicrobial activity against Campylobacter jejuni 700819 mutant 9 by agar dilution method; type: functional; method in brief: as §2
Campylobacter jejuni [22] = test: Antimicrobial activity against Campylobacter jejuni 700819 mutant 1 by agar dilution method; type: functional; method in brief: as §2
Campylobacter jejuni [23] = test: Antimicrobial activity against Campylobacter jejuni 700819 mutant 7 with cmeB mutation by agar dilution method; type: functional; method in brief: as §1
Campylobacter jejuni [24] = test: Antimicrobial activity against Campylobacter jejuni 700819 mutant 12 by agar dilution method; type: functional; method in brief: as §2
Campylobacter jejuni [25] = test: Effect on Campylobacter jejuni S3B mutant colonization at 8 ug/ml; type: functional, organism-based; method in brief: as §3
Campylobacter jejuni [26] = test: Antimicrobial activity against Campylobacter jejuni 700819 mutant 10 with cmeB mutation by agar dilution method; type: functional; method in brief: as §1
Campylobacter jejuni [27] = test: Antimicrobial activity against Campylobacter jejuni 700819 mutant 1 with cmeB mutation by agar dilution method; type: functional; method in brief: as §1
Campylobacter jejuni [28] = test: Antimicrobial activity against Campylobacter jejuni S3BE2-2 mutant by agar dilution method; type: functional; method in brief: as §2
Campylobacter jejuni [29] = test: Antimicrobial activity against Campylobacter jejuni 700819 mutant 9 with cmeB mutation by agar dilution method; type: functional; method in brief: as §1
Campylobacter coli [30] = test: Antimicrobial activity against Campylobacter coli RN14BE4-2/A2074G and cmeB mutation by agar dilution method; type: functional; method in brief: as §1
Campylobacter coli [31] = test: Antimicrobial activity against Campylobacter coli MR32D by agar dilution method; type: functional
Method in brief: (§4)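 Erythromycin MIC by agar dilution per CLSI (formerly NCCLS). Strains were grown on Mueller-Hinton agar or in MH broth at 42°C under microaerobic conditions. MH media were supplemented with various amounts of Ery.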

Campylobacter jejuni [32] = test: Antimicrobial activity against Campylobacter jejuni 700819 by agar dilution method; type: functional; method in brief: as §4
Campylobacter coli [33] = test: Antimicrobial activity against Campylobacter coli RN14BE8-2 mutant by agar dilution method; type: functional; method in brief: as §2
Campylobacter coli [34] = test: Antimicrobial activity against Campylobacter coli RN14BE4-3 mutant with cmeB mutation by agar dilution method; type: functional; method in brief: as §1
Campylobacter jejuni [35] = test: Antimicrobial activity against Campylobacter jejuni S3BE4-1 mutant by agar dilution method; type: functional; method in brief: as §2
Campylobacter jejuni [36] = test: Antimicrobial activity against Campylobacter jejuni 700819 with cmeB mutation by agar dilution method; type: functional; method in brief: as §1
Campylobacter jejuni [37] = test: Antimicrobial activity against Campylobacter jejuni 700819 mutant 7 by agar dilution method; type: functional; method in brief: as §2
Campylobacter coli [38] = test: Antimicrobial activity against Campylobacter coli AW-ll-35/AW-ll-37 mutant in chickens assessed as reduction in colonization; type: functional, organism-based
Method in brief: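 Campylobacter-free broiler chickens were orally dosed with a mixed C. coli AW-II-35 + AW-II-37 culture (10⁷ CFU/bird). Five days later one group received tylosin in drinking water (0.53 g/liter, about 110 mg/kg/day) for 3 days; a parallel group was left untreated. Cloacal swabs were serially plated on selective MH, counted after 48 h at 42°C, and compared by t test on log₁₀ CFU/g feces (P<0.01).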

Campylobacter jejuni [39] = test: Antimicrobial activity against Campylobacter jejuni 700819 mutant 8 by agar dilution method; type: functional; method in brief: as §2
Campylobacter jejuni [40] = test: Antimicrobial activity against Campylobacter jejuni 700819 mutant 3 with cmeB mutation by agar dilution method; type: functional; method in brief: as §1
Campylobacter coli [41] = test: Antimicrobial activity against Campylobacter coli AW-II-35 by agar dilution method; type: functional; method in brief: as §2
Campylobacter jejuni [42] = test: Antimicrobial activity against Campylobacter jejuni 700819 mutant 2 by agar dilution method; type: functional; method in brief: as §2
Campylobacter coli [43] = test: Antimicrobial activity against Campylobacter coli MR32DE8-1 mutant by agar dilution method; type: functional; method in brief: as §2
Campylobacter jejuni [44] = test: Antimicrobial activity against Campylobacter jejuni 700819 mutant 10 by agar dilution method; type: functional; method in brief: as §2
Campylobacter coli [45] = test: Antimicrobial activity against Campylobacter coli RN14B by agar dilution method; type: functional; method in brief: as §4
Campylobacter jejuni [46] = test: Antimicrobial activity against Campylobacter jejuni S3BE4-3 mutant by agar dilution method; type: functional; method in brief: as §2
Campylobacter jejuni [47] = test: Antimicrobial activity against Campylobacter jejuni 700819 mutant 4 by agar dilution method; type: functional; method in brief: as §2
Campylobacter jejuni [48] = test: Antimicrobial activity against Campylobacter jejuni 700819 mutant 2 with cmeB mutation by agar dilution method; type: functional; method in brief: as §1
Campylobacter coli [49] = test: Antimicrobial activity against Campylobacter coli RN14B with cmeB mutation by agar dilution method; type: functional; method in brief: as §1
Campylobacter jejuni [50] = test: Antimicrobial activity against Campylobacter jejuni S3B by agar dilution method; type: functional; method in brief: as §4
Campylobacter jejuni [51] = test: Antimicrobial activity against Campylobacter jejuni 700819 mutant 12 with cmeB mutation by agar dilution method; type: functional; method in brief: as §1

## CC[C@H]1OC(=O)[C@H](C)[C@@H](O[C@H]2C[C@@](C)(OC)[C@@H](O)[C@H](C)O2)[C@H](C)[C@@H](O[C@@H]2O[C@H](C)C[C@H](N(C)C)[C@H]2O)[C@](C)(O)C[C@@H](C)C(=O)[C@H](C)[C@@H](O)[C@]1(C)O [ERYTHROMYCIN]
Campylobacter jejuni [1]
  MIC: 1 µg/mL (≈ 1.36 µM)
Campylobacter jejuni [2]
  MIC: 32 µg/mL (≈ 43.6 µM)
Campylobacter jejuni [3]
  MIC: 32 µg/mL (≈ 43.6 µM)
Campylobacter jejuni [4]
  MIC: 256 µg/mL (≈ 349 µM)
Campylobacter jejuni [5]
  MIC: > 512 µg/mL
Campylobacter jejuni [6]
  MIC: 32 µg/mL (≈ 43.6 µM)
Campylobacter jejuni [7]
  Activity: Active
Campylobacter coli [8]
  MIC: 0.125 µg/mL (≈ 0.17 µM)
Campylobacter coli [9]
  MIC: 32 µg/mL (≈ 43.6 µM)
Campylobacter coli [10]
  MIC: 32 µg/mL (≈ 43.6 µM)
Campylobacter coli [11]
  MIC: 32 µg/mL (≈ 43.6 µM)
Campylobacter coli [12]
  MIC: 8 µg/mL (≈ 10.9 µM)
Campylobacter jejuni [13]
  MIC: 0.125 µg/mL (≈ 0.17 µM)
Campylobacter jejuni [14]
  MIC: 8 µg/mL (≈ 10.9 µM)
Campylobacter jejuni [15]
  MIC: 0.25 µg/mL (≈ 0.341 µM)
Campylobacter jejuni [16]
  MIC: 32 µg/mL (≈ 43.6 µM)
Campylobacter coli [17]
  MIC: 8 µg/mL (≈ 10.9 µM)
Campylobacter jejuni [18]
  MIC: 0.25 µg/mL (≈ 0.341 µM)
Campylobacter jejuni [19]
  MIC: 32 µg/mL (≈ 43.6 µM)
Campylobacter jejuni [20]
  MIC: > 512 µg/mL
Campylobacter jejuni [21]
  MIC: 32 µg/mL (≈ 43.6 µM)
Campylobacter jejuni [22]
  MIC: 8 µg/mL (≈ 10.9 µM)
Campylobacter jejuni [23]
  MIC: 0.25 µg/mL (≈ 0.341 µM)
Campylobacter jejuni [24]
  MIC: 8 µg/mL (≈ 10.9 µM)
Campylobacter jejuni [25]
  Activity: Active
Campylobacter jejuni [26]
  MIC: 0.125 µg/mL (≈ 0.17 µM)
Campylobacter jejuni [27]
  MIC: 0.25 µg/mL (≈ 0.341 µM)
Campylobacter jejuni [28]
  MIC: 256 µg/mL (≈ 349 µM)
Campylobacter jejuni [29]
  MIC: 0.25 µg/mL (≈ 0.341 µM)
Campylobacter coli [30]
  MIC: 0.125 µg/mL (≈ 0.17 µM)
Campylobacter coli [31]
  MIC: 2 µg/mL (≈ 2.73 µM)
Campylobacter jejuni [32]
  MIC: 2 µg/mL (≈ 2.73 µM)
Campylobacter coli [33]
  MIC: 32 µg/mL (≈ 43.6 µM)
Campylobacter coli [34]
  MIC: 0.125 µg/mL (≈ 0.17 µM)
Campylobacter jejuni [35]
  MIC: 32 µg/mL (≈ 43.6 µM)
Campylobacter jejuni [36]
  MIC: 0.125 µg/mL (≈ 0.17 µM)
Campylobacter jejuni [37]
  MIC: 8 µg/mL (≈ 10.9 µM)
Campylobacter coli [38]
  Activity: Active
Campylobacter jejuni [39]
  MIC: 16 µg/mL (≈ 21.8 µM)
Campylobacter jejuni [40]
  MIC: 0.25 µg/mL (≈ 0.341 µM)
Campylobacter coli [41]
  MIC: 0.125 µg/mL (≈ 0.17 µM)
Campylobacter jejuni [42]
  MIC: 8 µg/mL (≈ 10.9 µM)
Campylobacter coli [43]
  MIC: 32 µg/mL (≈ 43.6 µM)
Campylobacter jejuni [44]
  MIC: 8 µg/mL (≈ 10.9 µM)
Campylobacter coli [45]
  MIC: 2 µg/mL (≈ 2.73 µM)
Campylobacter jejuni [46]
  MIC: 128 µg/mL (≈ 174 µM)
Campylobacter jejuni [47]
  MIC: > 512 µg/mL
Campylobacter jejuni [48]
  MIC: 0.125 µg/mL (≈ 0.17 µM)
Campylobacter coli [49]
  MIC: 0.125 µg/mL (≈ 0.17 µM)
Campylobacter jejuni [50]
  MIC: 2 µg/mL (≈ 2.73 µM)
Campylobacter jejuni [51]
  MIC: 0.25 µg/mL (≈ 0.341 µM)
